Screening data from PubChem.
The full list was thinned out, with hits kept by preference.
H69AR growth 86K: proliferation blockers of H69AR lung cancer cells, primary screen, cell-based, human, 86K library | H69AR lung tumor viability, ATP luminescence, 72 h; hits give low values | viability, % at 10 µM | actives 6% (n = 85,000) | AID 598, 2007;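 active means viability at or below 40%; inactive means viability above 40%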;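 further: multidrug resistant small cell line overexpressing MRP-1 efflux transporter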
Lung fibro prol: antiproliferative effect on LL 47 fibroblasts – human, LL 47 cells, CellTiter-Glo luminescence, primary screen; LL 47 human lung fibroblast viability, ATP luminescence; hits give low values; viability, % at 10 µM; actives 1.1% (n = 85,000); AID 719, 2007;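 active means viability at or below 50% in the single dose screen; inactive means viability above 50%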;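 further: compound exposure lasted 72 h before the ATP readout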
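Times – overnight cell rest, 72 h compound treatment at 37 °C · Test system – human lung fibroblast line LL 47, low passage · Amount – 1,150 cells in each well · Controls – cell-only wells, no compound · Doses – 0.1% DMSO in all compound wells · Measured by – CellTiter-Glo luminescence · Buffer or medium – IMEM plus 15% FBS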
HCT116 bCat-KO: primary screen for growth suppressors in beta-catenin knockout HCT116 cells (colon tumor, human) | HCT116 beta-catenin knockout viability, CellTiter-Glo, 60 h; hits give low values | viability, % at 10 µM | actives 1.5% (n = 140,000);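 active means viability at or under a set limit, the compound median less 4 SD, cut at about 6% in these data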
HUVEC prolif 384: inhibitors of HUVEC proliferation, primary screen, cell-based, 384-well; actives 1.1% (n = 86,000); CellTiter-Glo luminescence, 72 h; hits give low values; viability, % at 10 µM (by protocol);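 active means viability at or below 30%; inactive means viability above 30%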
PTEN del growth: growth suppression of PTEN-null HCT116, primary screen, cell-based, CellTiter-Glo. actives 1.2% (n = 140,000). viability, % at 10 µM. HCT116 PTEN-null viability, 60 h; hits give low values;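 active means viability at or below a set limit, 4 SD under the median of all tested compounds, cut at about 3.7% in these data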;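 further: PTEN knockout HCT116 line with beta catenin targeted HCT116 as companion control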
Hits are given with their value; n = inactive; x = no result shown.

SMILES | H69AR growth 86K | Lung fibro prol | HCT116 bCat-KO | HUVEC prolif 384 | PTEN del growth
O=c1cc(O)c2c(=O)n(-c3ccccc3)c3c(c2o1)CCCCC3 | x | x | n | x | n
O=C(Nc1cccc(Cl)c1)C1CCCN(S(=O)(=O)c2ccc(F)cc2)C1 (stereo unspecified) | 29 | n | n | n | n
Cc1cc(C)n(-c2nc3c(c(=O)[nH]c(=O)n3C)n2CC(O)COc2ccc(Cl)cc2Cl)n1 (stereo unspecified) | 13 | n | n | n | n
CCN(CC)CCNc1nc2c(c(=O)[nH]c(=O)n2C)n1CC(O)COc1ccc(Cl)cc1Cl (stereo unspecified) | n | n | n | n | n
CCCC(O)(c1ccc(Cl)cc1)C(CN1CCOCC1)c1ccccc1 (stereo unspecified) | 40 | n | n | n | n
Nc1c(C(O)(C(F)(F)F)C(F)(F)F)cc(C(O)(C(F)(F)F)C(F)(F)F)c2ccccc12 | 25 | n | n | n | n
N=c1c2c(-c3ccccc3)c(-c3ccccc3)n(Cc3ccco3)c2ncn1CCCn1ccnc1 | x | x | 2.2 | x | 2.1
CCc1ccc(CCC(=O)Nc2sc3c(c2C#N)CCCC3)o1 | 33.2 | n | n | n | n
OC(CN1CCN(c2ccccn2)CC1)Cn1c2ccc(Cl)cc2c2cc(Cl)ccc21 (stereo unspecified) | 1.3 | n | n | n | n
COc1ccc(Nc2ncnc3c2oc2ccccc23)cc1 | 39 | n | n | n | n
Nc1c([N+](=O)[O-])cnnc1-c1ccccc1 | x | x | n | x | n
COc1nc(Nc2ccc(O)cc2)nc(OC(C(F)(F)F)C(F)(F)F)n1 | n | n | n | n | n
CCOC(=O)c1sc(=NC(=O)c2ccc(S(=O)(=O)N3CCOCC3)cc2)n(C)c1C | n | n | x | n | x
O=C(C1CC1)N1CCc2cc(Br)cc(S(=O)(=O)N3CCCCCC3)c21 | 37 | n | n | n | n
CCOc1ccc(C(=O)NCCn2cc(SCC(=O)Nc3cc(C)on3)c3ccccc32)cc1 | 33 | n | n | n | n
Cn1c(/C(C#N)=C(\O)COc2ccc3ccccc3c2)nc2ccccc21 | 12.2 | n | n | n | n
CCOc1ccc(OCC)c(NC(=O)CN2CCN(c3cccc(C)c3)CC2)c1 | n | n | n | n | n
CC(C)C[C@H](NC(=O)OC(C)(C)C)c1nnc(SCc2ccccc2)o1 | n | n | n | n | n
COc1ccc(C(=O)OC(C)C(=O)Nc2cc(C(F)(F)F)ccc2Cl)c(OC)c1OC (stereo unspecified) | x | x | n | x | n
O=C(/C=C\c1ccccc1OC(=O)c1ccccc1F)c1cc2ccccc2o1 | x | x | 3.3 | x | 2.0
CCOC(=O)c1c(C(C)(C)C)oc2ccc(O)cc12 | 29.9 | n | n | n | n
Cc1ccc(Cl)cc1N1CCN(C(=O)Cc2cn(C)c3ccccc23)CC1 | 33.9 | n | n | n | n
COc1cc(/C=C(\C#N)c2ccccn2)ccc1OCc1ccc(Cl)cc1 | x | x | n | x | n
O=C1/C(=C\c2ccc3ccccc3c2)CCCc2ccccc21 | 17 | n | n | n | n
Cc1ccc(C)c(N2CCN(C(=O)C(Cc3ccccc3)n3cccc3)CC2)c1 (stereo unspecified) | 22 | n | n | n | n
SMILES | H69AR growth 86K | Lung fibro prol | HCT116 bCat-KO | HUVEC prolif 384 | PTEN del growth
Cc1cc(NCCC(C)C)n2nc(C)c(-c3ccccc3)c2n1 | 13 | n | n | n | n
CC(OCCN1CCCC1)(c1ccc(F)cc1)c1ccc(F)cc1 | x | x | n | x | n
O=C(NCc1nc2ccccc2[nH]1)c1ccc(Cl)c(S(=O)(=O)N2CCCC2)c1 | n | n | n | n | n
CC(C)(C)c1ccc(C(=O)NCC(=O)OCC(=O)Nc2ccc3c(c2)OCCO3)cc1 | x | x | n | x | n
O=C(CSC1=NCCN1)NC1CCCCCC1 | n | n | n | n | n
O=C(CSc1nnc(-c2ccccc2F)n1C1CC1)Nc1cccnc1Cl | x | x | n | x | n
COc1cc(/C=C/C(=O)c2ccc(Cl)s2)cc(OC)c1O | x | x | 4.5 | x | n
CCC(=O)N1CCc2cc(Br)cc(S(=O)(=O)N3CCCCCC3)c21 | n | n | n | n | n
CC(=O)N1CCC(N(CCN2CCOCC2)C(=S)Nc2ccccc2C)CC1 | x | x | n | x | n
Cc1cccc(-n2ncc3c(NCCN4CCOCC4)ncnc32)c1 | n | n | n | n | n
Cc1cccc2sc(NNC(=O)c3ccc(S(=O)(=O)N4CC(C)CC(C)C4)cc3)nc12 (stereo unspecified) | x | x | 2.2 | x | 1.9
Cc1cccc(N2CCN(C(=O)c3ccc4nc(-c5ccco5)c(-c5ccco5)nc4c3)CC2C)c1 (stereo unspecified) | n | n | n | 23 | n
Cc1cccc(NC(=S)NC(=O)/C=C/c2ccco2)n1 | 32.8 | n | n | n | n
O=C(CCN1CCOCC1)c1ccc2c(c1)OCCO2 | 3.3 | n | n | n | n
COc1ccc(OC)c(C2=NOC(C(=O)NCc3ccco3)C2)c1 (stereo unspecified) | 33 | n | n | n | n
Cc1ccc(S(=O)(=O)/C(C#N)=C/c2c(Oc3ccc(Cl)cc3)nc3c(C)cccn3c2=O)cc1 | x | x | 2.7 | x | 2.0
NC(=O)NC(=O)CSc1nc(-c2ccccc2)c(-c2ccccc2)n1CC1CCCO1 (stereo unspecified) | 36 | n | n | n | n
Cc1cc(C)c2[nH]c(O)c(N=NC(=S)NCC3CCCO3)c2c1 (stereo unspecified) | x | x | n | x | n
O=C(Nc1ncccn1)c1cc([N+](=O)[O-])cc([N+](=O)[O-])c1 | x | x | n | x | n
CCOC(=O)COc1ccc(S(=O)(=O)NCCC2=CCCCC2)cc1 | n | n | n | 4.4 | n
CCN(C(=O)COC(=O)/C=C/c1ccc(O)c(OC)c1)C1CCS(=O)(=O)C1 (stereo unspecified) | x | x | n | x | n
O=C(NCc1ccccc1)c1ccc(S(=O)(=O)N2CCCc3ccccc32)cc1 | n | n | n | n | n
COc1ccc(-c2cc(C(=O)Nc3c(C)nn(Cc4ccc(Cl)cc4)c3C)no2)cc1 | 16 | n | n | n | n
Cc1ccc(S(=O)(=O)n2c3ccc(F)cc3c3nc(C)sc32)cc1 | x | x | n | x | n
CCN(CC)C(=O)NC1CC(=O)N(c2ccc(OC)cc2)C1 (stereo unspecified) | x | x | n | x | n
SMILES | H69AR growth 86K | Lung fibro prol | HCT116 bCat-KO | HUVEC prolif 384 | PTEN del growth
COc1ccc(NC(=O)c2cc(-c3cc(C)cc(C)c3O)n[nH]2)cc1Cl | 21 | n | n | n | n
CC1CCN(S(=O)(=O)c2ccc3c(c2)C(=NO)c2cc(S(=O)(=O)N4CCC(C)CC4)ccc2-3)CC1 | 0.9 | 2.3 | 0.8 | 2.8 | 1.2
COc1cccc(-c2nc(CS(=O)(=O)CC(=O)Nc3cccc(C)c3C)c(C)o2)c1 | 1.5 | n | n | n | n
c1cc2c3c(cccc3c1)NC1(CCCCCC1)N2 | n | n | n | 5.5 | n
COc1ccccc1NC(=S)NC(=O)/C=C/c1ccco1 | x | x | n | x | n
CC1=C(C(=O)Nc2ccccc2)C(c2ccc(C)o2)n2c(s/c(=C\c3ccco3)c2=O)=N1 (stereo unspecified) | 3.5 | n | n | n | n
Cc1cc(Br)ccc1OCC(=O)NNC(=O)c1cnccn1 | x | x | n | x | n
c1cc2c3c(cccc3c1)C(N1CCN(C3=Nc4cccc5cccc3c45)CC1)=N2 | 7.7 | n | x | n | x
CNC(=O)CSc1nnc(SCCC(=O)O)s1 | x | x | n | x | n
COc1ccc(C(=O)COC(=O)CN2C(=O)C3C4C=CC(C5CC45)C3C2=O)cc1 (stereo unspecified) | x | x | n | x | n
Nc1nc(NCc2ccco2)nc(N2CCCCC2)c1[N+](=O)[O-] | x | x | n | x | n
